Measurements as given in ChEMBL document CHEMBL1129750, “Bicyclic N-hydroxyurea inhibitors of 5-lipoxygenase: pharmacodynamic, pharmacokinetic, and in vitro metabolic studies characterizing N-hydroxy-N-(2,3-dihydro-6-(phenylmethoxy)-3-benzofuranyl)urea” (J Med Chem, 1996).
Each block holds one compound with its values, some of them ahead of it. Activity calls are given as the source filed them. The calls are words filed in the database; no cut-off is given here.

Experiments:
[1] = tested on: Mus musculus; experiment: Compound was tested to inhibit Leukotriene formation in mouse sensitized with 1BD8 cells after 7 hr of compound administration, activity expressed as percent of control; assay type: functional; design: concentration or dose not given beside the values
[2] = target: T1, Polyunsaturated fatty acid 5-lipoxygenase (Mus musculus) (UniProt P48999); experiment: Inhibition of leukotriene formation in A-23187-stimulated mouse whole blood using […] ex vivo, activity expressed as percent of control.; assay type: functional, tissue-based; design: scale not given: the % may be the effect or the level left
T1 sequence (whole entry): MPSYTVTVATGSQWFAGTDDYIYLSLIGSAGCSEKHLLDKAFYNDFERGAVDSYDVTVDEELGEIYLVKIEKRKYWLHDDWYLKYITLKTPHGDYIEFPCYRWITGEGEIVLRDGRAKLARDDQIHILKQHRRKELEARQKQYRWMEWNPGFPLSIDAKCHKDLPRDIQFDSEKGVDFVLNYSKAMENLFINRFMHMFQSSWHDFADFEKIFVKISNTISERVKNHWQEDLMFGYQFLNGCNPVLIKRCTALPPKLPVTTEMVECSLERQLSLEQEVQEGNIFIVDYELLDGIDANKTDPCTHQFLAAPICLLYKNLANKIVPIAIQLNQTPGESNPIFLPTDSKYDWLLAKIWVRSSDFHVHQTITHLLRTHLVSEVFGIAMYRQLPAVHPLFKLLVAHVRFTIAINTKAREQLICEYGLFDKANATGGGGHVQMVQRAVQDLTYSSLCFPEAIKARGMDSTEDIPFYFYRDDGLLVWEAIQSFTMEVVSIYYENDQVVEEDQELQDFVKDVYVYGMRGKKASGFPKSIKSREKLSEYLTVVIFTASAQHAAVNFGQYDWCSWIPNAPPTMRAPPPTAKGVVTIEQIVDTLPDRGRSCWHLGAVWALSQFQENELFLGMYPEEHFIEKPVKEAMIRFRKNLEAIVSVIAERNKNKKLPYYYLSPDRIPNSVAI

[3] = species on record: Mus musculus; experiment: Compound was tested to inhibit Leukotriene formation in A-23187-stimulated mouse whole blood using […] ex vivo; assay type: functional
[4] = species on record: Mus musculus; experiment: Glucuronidation rates in mouse liver microsomes; assay type: functional
How it was run: (§1)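 Liver microsomes (fresh male CD-1 mouse >10 weeks, or frozen human donor) at 0.25–1.0 mg/mL protein. Incubated with 2.5 mM substrate, 15 mM [14C]UDP-glucuronic acid, 10 mM MgCl2 and 2% BSA in 100 mM sodium phosphate pH 7.4, at 37 °C for 1–4 h. Stopped with 20% acetonitrile; glucuronide quantified by HPLC. Mean of duplicates.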

[5] = tested on: Mus musculus; experiment: Maximum inhibition of LTB4 at dose 2 mg/kg in mouse; assay type: functional
[6] = tested on: Mus musculus; experiment: Percentage inhibition of LTB4 after 6 hr at dose 2 mg/kg in mouse; assay type: functional
[7] = species on record: Homo sapiens; experiment: Glucuronidation rates in human liver microsomes; assay type: functional; how it was run: as §1
[8] = species on record: Mus musculus; experiment: Inhibition of Leukotriene formation in mouse adoptive peritoneal anaphylaxis assay ex vivo; assay type: functional; settings: Mus musculus
[9] = target: T2, Polyunsaturated fatty acid 5-lipoxygenase (Rattus norvegicus, UniProt P12527); experiment: Inhibitory activity against rat 5-lipoxygenase by using continuous oxygen consumption assay.
T2 sequence (P12527 whole entry): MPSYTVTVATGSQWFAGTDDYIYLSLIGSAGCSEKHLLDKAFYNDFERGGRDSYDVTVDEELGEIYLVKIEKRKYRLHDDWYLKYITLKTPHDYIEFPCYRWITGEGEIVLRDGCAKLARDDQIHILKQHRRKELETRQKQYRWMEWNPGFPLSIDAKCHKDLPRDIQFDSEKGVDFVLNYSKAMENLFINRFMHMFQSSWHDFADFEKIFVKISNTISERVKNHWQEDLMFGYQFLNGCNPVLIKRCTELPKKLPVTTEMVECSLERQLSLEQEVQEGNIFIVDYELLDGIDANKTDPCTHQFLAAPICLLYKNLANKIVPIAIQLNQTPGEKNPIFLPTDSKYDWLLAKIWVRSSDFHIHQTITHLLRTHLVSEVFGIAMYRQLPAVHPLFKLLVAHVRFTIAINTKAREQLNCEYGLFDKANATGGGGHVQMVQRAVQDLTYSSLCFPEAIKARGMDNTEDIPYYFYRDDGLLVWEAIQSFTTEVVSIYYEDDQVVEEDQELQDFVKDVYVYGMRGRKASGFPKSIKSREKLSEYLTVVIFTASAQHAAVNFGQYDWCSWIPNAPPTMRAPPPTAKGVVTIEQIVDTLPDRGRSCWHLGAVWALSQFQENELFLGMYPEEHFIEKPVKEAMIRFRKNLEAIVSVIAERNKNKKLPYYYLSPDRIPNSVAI
How it was run: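 Semipurified cytosolic 5-LO from rat basophilic leukemia (RBL-1) cells; continuous oxygen-electrode assay of oxygen consumption; IC50.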

[10] = tested on: Mus musculus; experiment: Maximum inhibition of LTB4 at dose 10 mg/kg in mouse; assay type: functional
[11] = tested on: Mus musculus; experiment: Percentage inhibition of LTB4 after 6 hr at dose 10 mg/kg in mouse; assay type: functional
[12] = species on record: Mus musculus; experiment: Compound was tested to inhibit Leukotriene formation in A-23187-stimulated mouse whole blood using […] ex vivo, activity expressed as percent of control; NS=No Stastistical Significance; assay type: functional, organism-based
[13] = species on record: Mus musculus; experiment: Glucuronidation rates in mouse liver microsomes; not detected; assay type: functional; how it was run: as §1
[14] = tested on: Canis familiaris; experiment: Compound was administered intravenously in dog to evaluate plasma clearance values; assay type: ADME, organism-based, Canis lupus familiaris; settings: in vivo, iv
How it was run: (§2)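 IV infusion over 15 min via saphenous (monkey) or cephalic (dog) vein catheter, 1–1.4 mg/kg in 7.5% (w/v) aqueous (2-hydroxypropyl)-β-cyclodextrin; male cynomolgus monkeys and beagle dogs, N = 3. Chilled plasma analysed by HPLC. Noncompartmental parameters were estimated per animal and then averaged. CLp = dose/AUC, with AUC by linear/log-linear trapezoidal rule.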

[15] = Compound was administered intravenously in monkey to evaluate plasma clearance values; assay type: ADME, organism-based; settings: simiiformes, plasma, iv; read-out: Clp; how it was run: as §2
[16] = Compound was administered intravenously in mouse to evaluate plasma clearance values; assay type: ADME, organism-based; settings: iv, read-out: Clp
How it was run: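 Male CD-1 mice given 0.5 mg/kg IV by lateral tail vein over 5–10 s, in ethanol/propylene glycol 30:70 v/v; N = 3 per time point with terminal sampling under ether. Plasma HPLC, LOQ 0.05 μg/mL. Mean concentration per time point before noncompartmental analysis. Half-life from slope of log-concentration profile; CLp = dose/AUC.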

[17] = Mus musculus, Blood, read-out: ED50

SMILES: NC(=O)N(O)C1CCc2cc(Oc3ccccc3)ccc21 (stereo not drawn)
IC50 [9]: 850 nM
Activity [2]: -88%
ED50 [3, 17]: 6.4 mg/kg
Max inhibition [10]: 88
inhibition in vivo at 10 mg/kg [11]: 57%

SMILES: NC(=O)N(O)C1CCn2c1cc1cc(Oc3ccccc3)ccc12 (stereo not drawn)
IC50 [9]: 520 nM
Activity [2]: -58%

SMILES: NC(=O)N(O)C1CCc2cc(OCc3ccccc3)ccc21 (stereo in doubt; (-)2a)
Activity [2]: 0.9%

SMILES: NC(=O)N(O)C1CCCc2c1ccc1ccccc21 (stereo not drawn)
IC50 [9]: 5600 nM

SMILES: NC(=O)N(O)C1COc2cc(OCc3ccccc3)ccc21 (single isomer, unassigned; (+)) [listing 1 of 2 here]
Rate of formation [13]: inactive
Rate of formation (nM (mg of protein)-1) [7]: 2.5

SMILES: CCc1ccc2c(c1)cc1n2CCC1N(O)C(N)=O (stereo not drawn)
Activity [12]: inactive

SMILES: NC(=O)N(O)C1CCc2cc(OCc3ccccc3)ccc21 (single isomer, unassigned; (+))
IC50 [9]: 880 nM

SMILES: NC(=O)N(O)C1CCCc2cc(OCc3ccccc3)ccc21 (single isomer, unassigned; (+)) [listing 2 of 2 here]
Activity [2]: 28%

SMILES: NC(=O)N(O)C1CCCc2cc(OCc3ccccc3)ccc21 (single isomer, unassigned; (-))
IC50 [9]: 1300 nM

Further lines, with some results ahead:

Activity [2]: -78%
SMILES: CC(c1cc2ccccc2s1)N(O)C(N)=O (stereo not drawn) [ZILEUTON]
Activity [1]: -10%
ED50 [3, 17]: 1 mg/kg
Rate of formation (nM (mg of protein)-1) [4]: 0.7
Max inhibition [5]: 70
inhibition in vivo at 2 mg/kg [6]: 40%
Rate of formation (nM (mg of protein)-1) [7]: 6.8
ED50 [8]: 1 mg/kg

IC50 [9]: 780 nM
SMILES: NC(=O)N(O)C1CCc2cc(OCc3ccccc3)ccc21 (stereo in doubt; 2a)
Activity [1]: -31%
ED50 [3, 17]: 2.6 mg/kg
ED50 [8]: 4 mg/kg

IC50 [9]: 760 nM
SMILES: NC(=O)N(O)C1CCCc2cc(OCc3ccccc3)ccc21 (single isomer, unassigned; (+)) [listing 1 of 2 here]

IC50 [9]: 29000 nM
Activity [2]: -30%
SMILES: NC(=O)N(O)C1CCCc2ccccc21 (stereo not drawn)

IC50 [9]: 10000 nM
Activity [2]: -74%
SMILES: NC(=O)N(O)C1CCn2c1cc1ccccc12 (stereo not drawn)

IC50 [9]: 1000 nM
SMILES: NC(=O)N(O)C1CCCc2ccc(OCc3ccccc3)cc21 (stereo not drawn)
Activity [12]: inactive

IC50 [9]: 3000 nM
Activity [2]: -52%
SMILES: NC(=O)N(O)C1CCCc2cc(-c3ccccc3)ccc21 (stereo not drawn)

IC50 [9]: 500 nM
Activity [2]: -81%
SMILES: COc1ccc(COc2ccc3c(c2)CCCC3N(O)C(N)=O)cc1 (stereo not drawn)
Activity [1]: -13%
ED50 [3, 17]: 4.8 mg/kg
ED50 [8]: 4.8 mg/kg

Clp [14]: 3.5 mL/min
clearance [15]: 6.1 mL/min
clearance [16]: 8.6 mL/min
SMILES: NC(=O)N(O)C1COc2cc(OCc3ccccc3)ccc21 (single isomer, unassigned; (+)) [listing 2 of 2 here]
ED50 [3]: 0.9 mg/kg

IC50 [9]: 840 nM
Activity [2]: -57%
SMILES: NC(=O)N(O)C1CCCc2c(Oc3ccccc3)cccc21 (stereo not drawn)

IC50 [9]: 2200 nM
Activity [2]: -70%
SMILES: NC(=O)N(O)C1CCCc2cc(OCc3ccc(Cl)cc3)ccc21 (stereo not drawn)
Activity [1]: 0%
ED50 [3, 17]: 4.5 mg/kg
ED50 [8]: 4.5 mg/kg

IC50 [9]: 1300 nM
SMILES: NC(=O)N(O)C1CCn2c1cc1cc(Cl)ccc12 (stereo not drawn)
